In test [1] the test system is MCF7. The experiment in a line: Cytotoxicity against human MCF7 cells after 72 hrs by MTT assay. The class given is functional, cell-based. The conditions noted are these: for IC50: MCF7, 72 h. The procedure, abridged: (§1)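 MTT viability assay after 72 h incubation; IC50 reported as mean ± error from viability curves.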
Test [2] deals with MG-63. The experiment in a line: Cytotoxicity against human MG63 cells after 72 hrs by MTT assay. The class given is functional, cell-based. To be noted: for IC50: MG-63, 72 h. The procedure, abridged:
as §1

The subject of test [3] is HT-29. The experiment in a line: Cytotoxicity against human HT-29 cells after 72 hrs by MTT assay. The format is functional, cell-based. The conditions noted are these: for IC50: HT-29, 72 h. The procedure, abridged:
as §1
(Tetrazolium assays rely on reduction of a dye to a coloured formazan, in cell work by metabolically active cells.)

Test [4] deals with MCF7. Description: Cytotoxicity against human MCF7 cells after 24 hrs by annexin-V-FITC/propidium iodide staining based flow cytometric method. The conditions noted are these: MCF7, 24 h. The class given is functional, cell-based. Put shortly: (§2)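 Flow cytometric cytotoxicity measured after 24 h exposure; IC50 derived. Viability was also plotted against drug concentrations from 0.1 to 100 µM over 24 h in HT-29, MCF-7 and MG-63.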
In general terms: In flow cytometry, cells or beads pass a laser one at a time.

Test [5] relates to MG-63. The experiment in a line: Cytotoxicity against human MG63 cells after 24 hrs by annexin-V-FITC/propidium iodide staining based flow cytometric method. The class given is functional, cell-based. The conditions noted are these: MG-63, 24 h. The procedure, abridged: as §2
Test [6] relates to HT-29. The experiment in a line: Cytotoxicity against human HT-29 cells after 24 hrs by annexin-V-FITC/propidium iodide staining based flow cytometric method. The format is functional, cell-based. To be noted: HT-29, 24 h. The procedure, abridged: as §2
Test [7] deals with MG-63. Description: Induction of apoptosis in human MG63 cells assessed as viable cells at 1 uM after 24 hrs by annexin-V-FITC/propidium iodide staining based flow cytometric analysis (reference value: 89.58%). The class given is functional. The conditions noted are these: MG-63, 24 h, read-out: Activity.
The test system of test [8] is MG-63. The experiment in a line: Induction of apoptosis in human MG63 cells assessed as total apoptotic cells at 1 uM after 24 hrs by annexin-V-FITC/propidium iodide staining based flow cytometric analysis (reference value: 10.42%). The format is functional.
Test [9] has as its system MG-63. Description: Cell cycle arrest in human MG63 cells assessed as increase in accumulation at G2/M phase at 1 uM after 24 hrs by propidium iodide staining based flow cytometric analysis relative to control. The class given is functional. Put shortly:
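MG-63 cells incubated 24 h with compound at 1 µM alongside vehicle control (DMSO, <0.001%); DNA content measured by fluorescence flow cytometry, giving percentages of cells in G0/G1, S and G2/M; significance versus control tested at p < 0.001.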

Test [10] has as its system MG-63. Description: Induction of apoptosis in human MG63 cells assessed as increase in early apoptotic cells at 1 uM after 24 hrs by annexin-V-FITC/propidium iodide staining based flow cytometric analysis. The class given is functional, cell-based. Put shortly: (§3)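 Apoptosis was assessed in MG-63 cells treated for 24 h at 1 µM, alongside a DMSO vehicle control (<0.001%). Cells were stained with annexin V and PI and analysed by flow cytometry. Populations were classed as early apoptotic (annexin+/PI-), late apoptotic/dead (annexin+/PI+) or living (annexin-/PI-). Total annexin+ percentage and the PI-/PI+ ratio were reported.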

Test [11] deals with MG-63. The experiment in a line: Induction of apoptosis in human MG63 cells assessed as increase in late apoptotic cells at 1 uM after 24 hrs by annexin-V-FITC/propidium iodide staining based flow cytometric analysis. The class given is functional, cell-based. The procedure, abridged:
as §3

Test [12] concerns MG-63. Description: Cell cycle arrest in human MG63 cells assessed as reduction in accumulation at G0/G1-phase at 1 uM after 24 hrs by propidium iodide staining based flow cytometric analysis relative to control. The class given is functional. On the set-up: scale not given: the % may be the effect or the level left. The procedure, abridged:
(§4)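 MG-63 osteosarcoma cells exposed to test agent at 1 µM for 24 h, with a DMSO vehicle control (<0.001%). DNA content was measured by fluorescence flow cytometry, and cells were assigned to G0/G1, S and G2/M phases as percentage of the population. Significance versus control was tested at p < 0.001.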

In test [13] the test system is MG-63. The experiment in a line: Cell cycle arrest in human MG63 cells assessed as reduction in accumulation at S-phase at 1 uM after 24 hrs by propidium iodide staining based flow cytometric analysis relative to control. The format is functional. On the set-up: scale not given: the % may be the effect or the level left. Put shortly:
as §4

We go through nine molecules from ChEMBL document CHEMBL4251735, “New Hybrids Derived from Podophyllic Aldehyde and Diterpenylhydroquinones with Selectivity toward Osteosarcoma Cells” (ACS Med Chem Lett, 2018).

Broadly, the IC50 is the point on the concentration scale where inhibition reaches its midpoint.

Calls of active or inactive are those of the source. The rule behind the calls is not given here.

For `C=C1CCC2[C@](C)(CCC[C@]2(C)C(=O)OCc2ccc(CBr)cc2)[C@H]1CCc1ccc2c(OC(C)=O)ccc(OC(C)=O)c2c1` (stereo partly drawn), the outcome in test [1], in test [2] and in test [3] was Active.

Turning to `C=C1CCC2[C@](C)(CCC[C@]2(C)C(=O)OCCCCCCOC(=O)[C@@H]2C(C=O)=Cc3cc4c(cc3[C@H]2c2cc(OC)c(OC)c(OC)c2)OCO4)[C@H]1CCc1ccc2c(OC(C)=O)ccc(OC(C)=O)c2c1` (stereo partly drawn), the half-maximal inhibitory concentration (IC50) in test [1] is 1000 nM; in test [2], 2060 nM; in test [3] it was 1910 nM; in test [4], greater than 100000 nM; in test [5] it was 44600 nM; in [6], 57600 nM. Besides, the viability at 1 µM in [7] was found to be 88.8%. Also, the Activity in test [8] is listed as 11.24%.

`COc1cc([C@@H]2c3cc4c(cc3[C@H](O)[C@H]3COC(=O)[C@H]23)OCO4)cc(OC)c1OC` [PODOFILOX]: the IC50 in test [1] is 28 nM; in test [2] it was 7 nM; in [3], 66 nM; in test [4], greater than 100000 nM; in [5], 18300 nM; in test [6], greater than 100000 nM. Moreover, the viability at 1 µM in test [7] amounted to 51.4%. Further, the Activity in test [8] is listed as 48.56%. For the same molecule, the outcome in [9] was Active.

Regarding `C=C1CCC2[C@](C)(CCC[C@]2(C)C(=O)OCCCOC(=O)[C@@H]2C(C=O)=Cc3cc4c(cc3[C@H]2c2cc(OC)c(OC)c(OC)c2)OCO4)[C@H]1CCc1ccc2c(OC(C)=O)ccc(OC(C)=O)c2c1` (stereo partly drawn), the IC50 was 2210 nM in test [1]; 2230 nM in test [2]; 1510 nM in test [3]; greater than 100000 nM in [4]; 58200 nM in test [5]; greater than 100000 nM in test [6]. Besides, the viability at 1 µM in test [7] amounted to 75%. For the same molecule, in test [8], the Activity is 25.03%. The result in [9] was Active.

As for `C=C1CCC2[C@](C)(CCC[C@]2(C)C(=O)OC)[C@H]1CCc1ccc2c(OC(C)=O)ccc(OC(C)=O)c2c1` (stereo partly drawn), the IC50 in test [1] is 15 nM; in test [2] it was 410 nM; in test [3] it was 18 nM; in test [4], 29900 nM; in [5] it was 1160 nM; in test [6] it was 5650 nM. Further, the outcome in [9] was Active.

As for `C=C1CCC2[C@](C)(CCC[C@]2(C)C(=O)OCCCBr)[C@H]1CCc1ccc2c(OC(C)=O)ccc(OC(C)=O)c2c1` (stereo partly drawn), the result in test [1], in test [2] and in test [3] was Active.

For `C=C1CCC2[C@](C)(CCC[C@]2(C)C(=O)OCCCCCCBr)[C@H]1CCc1ccc2c(OC(C)=O)ccc(OC(C)=O)c2c1` (stereo partly drawn), the result in test [1], in [2] and in test [3] was Active.

For `C=C1CCC2[C@](C)(CCC[C@]2(C)C(=O)OCc2ccc(COC(=O)[C@@H]3C(C=O)=Cc4cc5c(cc4[C@H]3c3cc(OC)c(OC)c(OC)c3)OCO5)cc2)[C@H]1CCc1ccc2c(OC(C)=O)ccc(OC(C)=O)c2c1` (stereo partly drawn), the IC50 is 1030 nM in test [1]; 150 nM in test [2]; 1440 nM in [3]; greater than 100000 nM in test [4]; 500 nM in test [5]; greater than 100000 nM in [6]. For the same molecule, the viability at 1 µM in test [7] amounted to 10%. For the same molecule, the Activity in test [8] came out at 89.96%; in test [12], 100%; in [13] it was 100%. The outcome in test [10] and in test [11] was Active. Besides, the “fold change (FC)” value in [9] is reported as 5.

As to `COC(=O)[C@@H]1C(C=O)=Cc2cc3c(cc2[C@H]1c1cc(OC)c(OC)c(OC)c1)OCO3` [PODOPHYLLIC ALDEHYDE], the concentration for half-maximal inhibition (IC50) in test [1] is 480 nM; in test [2], 60 nM; in test [3] it was 29 nM; in [4], greater than 100000 nM; in test [5], 1230 nM; in test [6], greater than 100000 nM. For the same molecule, in test [7], the viability at 1 µM is 51.9%. The Activity worked out at 48.08% in [8], 100% in test [12] and 100% in test [13]. For the same molecule, the outcome in test [10], in test [11] and in [9] was Active.
